Test results: ChEMBL document CHEMBL3085698, “Bioactive lignans from the trunk of Abies holophylla” (J Nat Prod, 2013)

Assays:
C6 = assay: Induction of NGF secretion in rat C6 cells at 10 uM after 24 hrs by ELISA relative to control; type: functional
How it was run: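 Rat C6 glioma cells kept in DMEM with 10% FBS and 1% penicillin-streptomycin under 5% CO2, seeded at 1 × 10^5 cells/well. After 24 h, medium switched to DMEM with 2% FBS containing compound for one day. NGF released into the supernatant quantified by ELISA; viability checked by MTT. 6-Shogaol as positive control.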

[1] = Antineuroinflammatory activity in mouse BV2 cells assessed as inhibition of LPS-induced NO production incubated 30 mins prior to LPS-challenge measured after 24 hrs by Griess assay; type: functional, cell-based; conditions: BV-2
How it was run: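 BV-2 microglia grown in DMEM with 5% FBS and 1% penicillin-streptomycin, plated at 3 × 10^4 cells/well and left 24 h. Compounds added 30 min before 100 ng/mL LPS for 24 h. Supernatant nitrite measured by Griess reagent (1% sulphanilamide, 0.1% naphthylethylenediamine in 5% phosphoric acid), read at 540 nm after 10 min against a sodium nitrite standard. L-NMMA as positive control. IC50 reported.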

[2] = Cytotoxicity against LPS-stimulated mouse BV2 cells assessed as cell viability by MTT assay relative to control; type: cell-based; conditions: bv-2
How it was run: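 MTT viability read in the same BV-2 setup: cells at 3 × 10^4 cells/well in DMEM with 5% FBS, compound pretreatment for 30 min, then 100 ng/mL LPS stimulation for 24 h.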

IC50 [1] [µM] | Compound | Activity (C6) [%] | Activity [2]
 | COc1cc([C@@H]2Oc3c(OC)cc(CCCO)cc3[C@H]2CO)ccc1O[C@@H]1O[C@@H](C)[C@H](O)[C@@H](OC)[C@H]1O | 159 | 
31 | COc1cc(CCCO)ccc1O[C@@H](CO)Cc1ccc(O[C@@H]2OC[C@@H](O)[C@H](O)[C@H]2O)c(OC)c1 | 169 | Non-toxic
36.4 | COc1cc(C[C@H]2[C@H](OC)OC[C@@H]2[C@H](O)c2ccc(O)c(OC)c2)ccc1O |  | Non-toxic
32.9 | COc1cc([C@@H]2Oc3c(O)cc(CCCO)cc3[C@H]2CO)ccc1O[C@@H]1O[C@@H](C)[C@H](O)[C@@H](OC)[C@H]1O (relative stereo) |  | Non-toxic
 | COc1cc(C[C@H]2[C@@H](OC)OC[C@@H]2[C@H](O)c2ccc(O)c(OC)c2)ccc1O | 165 | 
 | CCCCC/C=C/C(=O)CCc1ccc(O)c(OC)c1 [SHOGAOL] | 129 | 

Compound | IC50 [1] [µM] | Activity (C6) [%] | Activity [2]
COc1cc([C@H]2c3cc(O)c(OC)cc3C[C@H]3C(=O)OC[C@H]23)ccc1O [ALPHA-CONIDENDRIN] | 28.5 |  | Non-toxic
